The source of these data is ChEMBL document CHEMBL1153752, “Hymenopsins A and B and a macrophorin analogue from a fungicolous Hymenopsis sp” (2010).

Activity calls are given as the source filed them. The calls are words filed in the database; no cut-off is given here.

Assay [1] relates to Staphylococcus aureus. Kind of assay: Antibacterial activity against Staphylococcus aureus ATCC 25923 at 200 ug/disk by disk diffusion method. It is filed as functional. To be noted: for zone of inhibition at 200 µg/disc: read-out: IZ. A digest of the protocol:
(§1)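 Standard paper-disk diffusion assay. Test material was loaded at 200 μg/disk, and gentamicin sulfate was run as the standard at 50 μg/disk. The C. albicans assay used the same 200 μg/disk level. The read-out was the diameter of the zone of inhibition in mm.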
On the technique in general: In agar diffusion tests the substance spreads into inoculated agar from a disc or well.

In assay [2] the test system is Bacillus subtilis. Kind of assay: Antibacterial activity against Bacillus subtilis ATCC 6051 at 200 ug/disk by disk diffusion method. It counts as functional. The settings on record: for zone of inhibition at 200 µg/disc: read-out: IZ. A digest of the protocol: as §1
In assay [3] the test system is Candida albicans. In words: Antifungal activity against Candida albicans ATCC 14053 at 200 ug/disk by disk diffusion method. It is filed as functional, organism-based. In short, it runs like this: as §1
The subject of assay [4] is Aspergillus flavus. In words: Antifungal activity against Aspergillus flavus NRRL 6541 at 200 ug/disk by disk diffusion method. It counts as functional.
Assay [5] deals with Fusarium verticillioides. Kind of assay: Antifungal activity against Fusarium verticillioides NRRL 25457 at 200 ug/disk by disk diffusion method. It is filed as functional.
Assay [6] relates to Candida albicans. In words: Antifungal activity against Candida albicans ATCC 14053 at 25 ug/disk by disk diffusion method. It is filed as functional, organism-based.
Assay [7] concerns Aspergillus flavus. In words: Antifungal activity against Aspergillus flavus NRRL 6541 at 25 ug/disk by disk diffusion method. It counts as functional, organism-based.
Assay [8] has as its system Fusarium verticillioides. Kind of assay: Antifungal activity against Fusarium verticillioides NRRL 25457 at 25 ug/disk by disk diffusion method. It counts as functional, organism-based.
The subject of assay [9] is Staphylococcus aureus. In words: Antibacterial activity against Staphylococcus aureus ATCC 25923 at 50 ug/disk by disk diffusion method. It counts as functional, organism-based. In short, it runs like this: as §1
Assay [10] deals with Bacillus subtilis. Kind of assay: Antibacterial activity against Bacillus subtilis ATCC 6051 at 50 ug/disk by disk diffusion method. It is filed as functional, organism-based. In short, it runs like this: as §1

Regarding `C[C@@]1(CO)CCC[C@]2(C)[C@H]3C[C@@]45O[C@@H]4C(=O)[C@]4(CO)O[C@@H]4[C@]5(O)CC3=CC[C@@H]12` [HYMENOPSIN B], the zone of inhibition at 200 µg/disc with Staphylococcus aureus [1] and in the assay with Bacillus subtilis [2] was 21 mm each time. Besides, the “inhibition zone (IZ)” value in the assay with Candida albicans [3], in the assay on Aspergillus flavus [4] and in the assay on Fusarium verticillioides [5] was “inactive” in each case.
Regarding NYSTATIN, the “inhibition zone (IZ)” value with Candida albicans [6], in the assay on Aspergillus flavus [7] and in the assay with Fusarium verticillioides [8] was “Active” throughout.
As to GENTAMICIN SULFATE, the inhibition zone (IZ) in the assay on Staphylococcus aureus [9] and with Bacillus subtilis [10] was 25 mm throughout. Moreover, the “inhibition zone (IZ)” value in the assay with Candida albicans [3] is “inactive”.
As for `C[C@@]1(CO)CCC[C@]2(C)[C@H]3C[C@@]45O[C@@H]4[C@H](O)[C@]4(CO)O[C@@H]4[C@]5(O)CC3=CC[C@@H]12`, the “inhibition zone (IZ)” value in the assay on Staphylococcus aureus [1], in the assay on Bacillus subtilis [2], with Candida albicans [3], in the assay on Aspergillus flavus [4] and in the assay with Fusarium verticillioides [5] was “inactive” each time.
In the case of `C=C1CC[C@H]2[C@](C)(CO)CCC[C@]2(C)[C@H]1C[C@@]12O[C@@H]1C(=O)[C@]1(CO)O[C@@H]1C2=O`, the zone of inhibition at 200 µg/disc was 32 mm in the assay on Staphylococcus aureus [1], 32 mm in the assay with Bacillus subtilis [2], 20 mm in the assay with Aspergillus flavus [4] (read-out: IZ) and 20 mm in the assay with Fusarium verticillioides [5] (read-out: IZ). In addition, the “inhibition zone (IZ)” value in the assay with Candida albicans [3] was “inactive”.
